Assay results gathered from unrelated publications.
Each line is one published result; the experiments were not run side by side.
Cell line: MCF7
Observed: cell growth or viability

Compound | technique | time | IC50
Clc1ccc(-c2nc3ccccc3[nH]2)cc1 | MTT | 48 h | 67.1 µM
COc1cccc2c1C(=O)c1c(O)c3c(c(O)c1C2=O)C[C@@](O)(C(=O)CO)C[C@@H]3O[C@H]1C[C@H](N)[C@H](O)[C@H](C)O1 |  | 48 h | 1.2 µM
CC1(C)CC[C@]2(C)CC[C@]3(C)C(=CC[C@@H]4[C@@]5(C)CC[C@H](O)C(C)(C)[C@@H]5CC[C@]43C)[C@@H]2C1 | WST-1 | 48 h | 63.6 µM
O=C(NC(=S)NCCCNC(=S)NC(=O)c1ccc2ccccc2c1)c1ccc2ccccc2c1 |  | 48 h | 1.12 µM
Cc1ccc2nc(-c3ccc(Cl)c(Cl)c3)n(Cc3ccccc3)c2c1 | MTT |  | 80.5 µM
O=Cc1ccc(-c2ccc3ncnc(Nc4cccc(C(F)(F)F)c4)c3c2)cc1 | MTT | 24 h | 15.5 µM
COc1cc(CNCC2CCNCC2)ccc1OCc1cccc(C)c1 | MTT | 72 h | > 100 µM
CC/C(=C(\c1ccc(O)cc1)c1ccc(OCCN(C)C)cc1)c1ccccc1 |  | 5 days | 4.22 µM
COc1ccc(C2=N[C@@H](c3ccc(Cl)cc3)[C@@H](c3ccc(Cl)cc3)N2C(=O)N2CCNC(=O)C2)c(OC(C)C)c1 | MTT | 48 h | 11 µM
Oc1c(Br)cc(Br)c2cccnc12 | MTT | 48 h | > 100 µM
CN(C)CCCn1cccc1/C=N/NC(=O)Nc1cc2c(Nc3ccc(F)c(Cl)c3)ncnc2cc1O[C@H]1CCOC1 | MTT | 72 h | 6.17 µM
C[C@H]1[C@@H](O)O[C@@H]2O[C@@]3(C)CC[C@H]4[C@H](C)CC[C@@H]1[C@@]24OO3 | CCK-8 | 48 h | > 50 µM
CCOc1ccc(-c2nc3ccccc3n2Cc2ccccc2)cc1 | MTT |  | 40.1 µM
O=S(=O)(NN=Cc1cn(CCN2CCOCC2)c2ccccc12)c1ccc(Cl)cc1 | MTT | 48 h | 13.2 µM
COc1cc(Nc2nccc(-c3cnn4nc(OC)ccc34)n2)cc(C(F)(F)F)c1 | ATP luminescence |  | 0.95 µM
COc1cccc2c1C(=O)c1c(O)c3c(c(O)c1C2=O)C[C@@](O)(C(=O)CO)C[C@@H]3O[C@H]1C[C@H](N)[C@H](O)[C@H](C)O1 | MTT | 48 h | 0.09 µM
COc1cccc(-c2nc3ccc(C)cc3[nH]2)c1 | MTT | 48 h | 50.6 µM
CS(=O)(=O)c1ccc(-n2cc(C=N/N=c3\[nH]c(-c4ccc(Br)cc4)cs3)c(-c3ccc([N+](=O)[O-])cc3)n2)cc1 | MTT | 48 h | 19.9 µM
Oc1ncnc2cc(Nc3nc(-c4ccc(Cl)cc4)cs3)ccc12 | MTT |  | 4.14 µM
CN(C)C/C=N/NC(=O)Nc1cc2c(Nc3ccc(F)c(Cl)c3)ncnc2cc1O[C@H]1CCOC1 | MTT | 72 h | 5.72 µM
Cc1ccc2nc(-c3c4ccccc4cc4ccccc34)[nH]c2c1 | MTT | 48 h | 39 µM
Cc1ccc2c(Cl)cc(Cl)c(O)c2n1 | MTT | 48 h | > 100 µM
COc1cc2ncnc(Nc3ccc(F)c(Cl)c3)c2cc1NC(=O)N/N=C/CN1CCN(C)CC1 | MTT | 72 h | 8.76 µM
COc1cc2c(Nc3ccc(NC(=O)c4ccccc4)cc3)ncnc2cc1OCCCN1CCOCC1 | MTS | 72 h | 0.8 µM

Compound | technique | time | IC50
O=C(NC(=S)NCCNC(=S)NC(=O)c1ccc2ccccc2c1)c1ccc2ccccc2c1 |  | 48 h | 1.2 µM
CSc1nc(N)n(-c2ccc(C(=O)O)cc2)n1 | MTT |  | 32.9 µM
COc1ccc(-c2nn(-c3ccc(S(C)(=O)=O)cc3)cc2/C=N/N=c2\[nH]c(-c3ccc(Br)cc3)cs2)cc1 | MTT | 48 h | 3.18 µM
COc1ccc(O)c(/C=N/c2nc(Oc3ccccc3)nn2-c2ccc(C(=O)O)cc2)c1 | MTT |  | 27.5 µM
COc1nc(OCc2cccc(-c3ccccc3)c2C)ccc1CNCCNC(C)=O | MTT |  | 6.2 µM
CN1CCN(CCn2cccc2/C=N/NC(=O)Nc2cc3c(Nc4ccc(F)c(Cl)c4)ncnc3cc2O[C@H]2CCOC2)CC1 | MTT | 72 h | 2.42 µM
c1ccc2cc(-c3nnc(NC4CCCCC4)[nH]3)ccc2c1 |  | 48 h | 1.75 µM
Cc1cc(C)n(-c2nc(Nc3ccc(Cl)cc3)nc(-n3nc(C)cc3C)n2)n1 | MTT | 72 h | 2.29 µM
Cc1ccc2nc(-c3ccccc3O)[nH]c2c1 | MTT | 48 h | 18 µM
Nc1nc(Oc2ccccc2)nn1-c1ccc(C(=O)O)cc1 | MTT |  | 18.7 µM
O=S(=O)(NN=Cc1cn(CCN2CCOCC2)c2ccccc12)c1ccc(-c2ccccc2)cc1 | MTT | 48 h | 17.3 µM
O=C(N/N=C/c1cccn1CCCN1CCCC1)Nc1cc2c(Nc3ccc(F)c(Cl)c3)ncnc2cc1O[C@H]1CCOC1 | MTT | 72 h | 2.41 µM
O=c1[nH]c(=S)[nH]c2c1CCCN2 | MTT | 72 h | > 100 µM
O=S(=O)(Cc1ccccc1)NN=Cc1cn(CCN2CCOCC2)c2ccccc12 | MTT | 48 h | 62.5 µM
FC(F)(F)c1cccc(Nc2ncnc3ccc(-c4ccc5c(c4)OCO5)cc23)c1 | MTT | 24 h | 6.74 µM
CCOc1cc(OCC)cc(C(=O)O[C@@H]2CN3Cc4c(cc5c(c4OC)OCO5)[C@@]24C=C[C@H](OC)C[C@@H]34)c1 | WST-1 |  | 6.3 µM
Oc1ncnc2cc(Nc3nc(-c4ccccc4)cs3)ccc12 | MTT |  | 6.21 µM
Cc1cc(=O)[nH]c(=O)n1Cc1cn(-c2c3ccccc3nc3ccccc23)nn1 | MTT |  | 2.7 µM
COc1cc2ncnc(Nc3ccc(F)c(Cl)c3)c2cc1NC(=O)N/N=C/c1cccn1CCN1CCOCC1 | MTT | 72 h | 1.17 µM
O=c1[nH]cc(F)c(=O)[nH]1 | WST-1 | 48 h | 3.1 µM
COc1ccc(-c2nc3ccccc3[nH]2)cc1OC | MTT | 48 h | > 100 µM
CC[C@H](C)C(=O)O[C@H]1C[C@H](O)C=C2C=C[C@H](C)[C@H](CC[C@@H](O)C[C@@H](O)CC(=O)O)[C@H]21 | SRB | 72 h | 98 µg/mL
COc1cc2ncnc(Nc3ccc(F)c(Cl)c3)c2cc1NC(=O)N/N=C/CN1CCCC1 | MTT | 72 h | 7.53 µM
Oc1ccccc1-c1nc2ccccc2[nH]1 | MTT | 48 h | > 100 µM
